Experimental data as given in article PMC12823633 (Cancer Chemotherapy and Pharmacology, 2026).

Experiments:
[1] = TAS-115 trough plasma concentrations; assay type: in vivo, human (patients with solid tumors)
[2] = Adverse events, DDI evaluation period; assay type: in vivo, human (patients with solid tumors)
[3] = Adverse events, continuous administration period; assay type: in vivo, human (patients with solid tumors)
solid tumors = test: Anti-tumor efficacy, continuous administration period; assay type: in vivo, human (patients with solid tumors)
Method in brief: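 Open-label single-arm multicenter study in Japan. Test compound 250 mg given orally, fasted, on 5 consecutive days from Day 1 of repeated 21-day cycles (2 days off), until discontinuation. Investigator-assessed per RECIST 1.1. ORR is the % with best response CR/PR; DCR is the % with CR/PR/SD. OS in osteosarcoma runs from enrollment to death from any cause, censored at the last recorded follow-up or observation.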

CYP2B6 = details: read-out: IC50, reversible inhibition; ref unpublished inhouse data; cited from earlier work
CYP2C8 = details: read-out: IC50, reversible inhibition; ref unpublished inhouse data; cited from earlier work
CYP2C9 = details: read-out: IC50, reversible inhibition; ref unpublished inhouse data; cited from earlier work
CYP2C19 = details: read-out: IC50, reversible inhibition; ref unpublished inhouse data; cited from earlier work
CYP3A = details: time-dependent inhibition; ref unpublished inhouse data; cited from earlier work
[4] = After Administration of TAS-115, DDI period (N=18)
[5] = Entire DDI Evaluation Period (N=18)
[6] = Continuous Administration Period (N=18)
[7] = continuous administration period
[8] = All patients (N=16), efficacy-evaluable

With CNC(=O)c1cc2c(Oc3ccc(NC(=S)NC(=O)Cc4ccccc4)cc3F)ccnc2cc1OC [TAS-115, pamufetinib] the “trough plasma concentration, arithmetic mean (standard deviation)” value ([1]; Day 4, 250 mg once daily oral) was 834.5 (318.68) ng/mL, the “trough plasma concentration, arithmetic mean (standard deviation)” value ([1]; Day 5, 250 mg once daily oral) was 881.6 (378.03) ng/mL and the concentration at 24 h ([1]; human, plasma, po, 250 mg) was 0.576 µg/mL. The “Any >=Grade 3 TEAEs” value [2, 4] was 2 (11.1) N (%), the “Any >=Grade 3 TRAEs” value [2, 4] was 1 (5.6) N (%) and the “Any >=Grade 3 TRAEs Related to TAS-115” value [2, 4] was 1 (5.6) N (%). For the same molecule, the “Any SAEs” value [2, 4] was 0 (0.0) N (%), the “Any TEAEs” value [2, 4] was 15 (83.3) N (%) and the “Any TEAEs Leading to Death” value [2, 4] was 0 (0.0) N (%). The “Any TEAEs Leading to Discontinuation of Study Medication” value (“Any TEAEs Leading to Discontinuation” for short) [2, 4] was 0 (0.0) N (%), the “Any TEAEs Leading to Dose Interruption of TAS-115” value [2, 4] was 0 (0.0) N (%) and the “Any TEAEs Leading to Dose Reduction of TAS-115” value [2, 4] was 0 (0.0) N (%). For the same molecule, the “Any TRAEs” value [2, 4] was 15 (83.3) N (%), the “Any TRAEs Leading to Death” value [2, 4] was 0 (0.0) N (%) and the “Any TRAEs Leading to Discontinuation of Study Medication” value (“Any TRAEs Leading to Discontinuation” for short) [2, 4] was 0 (0.0) N (%). The “Any TRAEs Related to TAS-115” value [2, 4] was 14 (77.8) N (%), the “Any TRAEs Related to TAS-115 Leading to Dose Interruption of TAS-115” value [2, 4] was 0 (0.0) N (%) and the “Any TRAEs Related to TAS-115 Leading to Dose Reduction of TAS-115” value [2, 4] was 0 (0.0) N (%). The “Any Treatment-Related SAEs” value [2, 4] was 0 (0.0) N (%), the “Grade 3 or higher TRAE (anaemia) attributed to TAS-115” value ([2]; DDI evaluation period) was “one patient” and the “patients reporting TEAEs” value ([2]; DDI evaluation period) was 83.3%. The “patients with TRAEs” value ([2]; DDI evaluation period) was 83.3%, the “patients with TRAEs related to TAS-115” value ([2]; DDI evaluation period) was 14 patients and the “patients with TEAEs of ≥ Grade 3” value ([2]; DDI evaluation period, anemia and lipase increased) was 11.1%. For the same molecule, the “Any >=Grade 3 TEAEs” value [2, 5] was 2 (11.1) N (%), the “Any >=Grade 3 TRAEs” value [2, 5] was 1 (5.6) N (%) and the “Any >=Grade 3 TRAEs Related to TAS-115” value [2, 5] was 1 (5.6) N (%). The “Any SAEs” value [2, 5] was 0 (0.0) N (%), the “Any TEAEs” value [2, 5] was 15 (83.3) N (%) and the “Any TEAEs Leading to Death” value [2, 5] was 0 (0.0) N (%). For the same molecule, the “Any TEAEs Leading to Discontinuation” value [2, 5] was 0 (0.0) N (%), the “Any TEAEs Leading to Dose Interruption of TAS-115” value [2, 5] was 0 (0.0) N (%) and the “Any TEAEs Leading to Dose Reduction of TAS-115” value [2, 5] was 0 (0.0) N (%). For the same molecule, the “Any TRAEs” value [2, 5] was 15 (83.3) N (%), the “Any TRAEs Leading to Death” value [2, 5] was 0 (0.0) N (%) and the “Any TRAEs Leading to Discontinuation” value [2, 5] was 0 (0.0) N (%). For the same molecule, the “Any TRAEs Related to TAS-115” value [2, 5] was 14 (77.8) N (%), the “Any TRAEs Related to TAS-115 Leading to Dose Interruption of TAS-115” value [2, 5] was 0 (0.0) N (%) and the “Any TRAEs Related to TAS-115 Leading to Dose Reduction of TAS-115” value [2, 5] was 0 (0.0) N (%). The “Any Treatment-Related SAEs” value [2, 5] was 0 (0.0) N (%), the “Any >=Grade 3 TEAEs” value [3, 6] was 8 (44.4) N (%) and the “Any >=Grade 3 TRAEs Related to TAS-115” value [3, 6] was 6 (33.3) N (%). The “Any SAEs” value [3, 6] was 5 (27.8) N (%), the “Any TEAEs” value [3, 6] was 18 (100.0) N (%) and the “Any TEAEs Leading to Death” value [3, 6] was 0 (0.0) N (%). The “Any TEAEs Leading to Discontinuation” value [3, 6] was 1 (5.6) N (%), the “Any TEAEs Leading to Dose Interruption of TAS-115” value [3, 6] was 10 (55.6) N (%) and the “Any TEAEs Leading to Dose Reduction of TAS-115” value [3, 6] was 1 (5.6) N (%). The “Any TRAEs Leading to Death” value [3, 6] was 0 (0.0) N (%), the “Any TRAEs Leading to Discontinuation” value [3, 6] was 1 (5.6) N (%) and the “Any TRAEs Related to TAS-115” value [3, 6] was 17 (94.4) N (%). The “Any TRAEs Related to TAS-115 Leading to Dose Interruption of TAS-115” value [3, 6] was 9 (50.0) N (%), the “Any TRAEs Related to TAS-115 Leading to Dose Reduction of TAS-115” value [3, 6] was 1 (5.6) N (%) and the “Any Treatment-Related SAEs” value [3, 6] was 2 (11.1) N (%). For the same molecule, the “Grade 3 rash maculo-papular leading to discontinuation of TAS-115” value [3, 7] was “One patient”, the “TEAE blood creatine phosphokinase (CK) increased” value [3, 7] was 27.8% and the “TRAE of ≥ Grade 3 related to TAS-115: anaemia” value [3, 7] was 11.1%. For the same molecule, the “TRAE related to TAS-115: alanine aminotransferase increased” value [3, 7] was 33.3%, the “TRAE related to TAS-115: anemia” value [3, 7] was 27.8% and the “TRAE related to TAS-115: aspartate aminotransferase increased” value [3, 7] was 55.6%. For the same molecule, the “TRAE related to TAS-115: blood CK increased” value [3, 7] was 27.8%, the “TRAE related to TAS-115: platelet count decreased” value [3, 7] was 22.2% and the “TRAE related to TAS-115: rash” value [3, 7] was 22.2%. For the same molecule, the “criteria for severe drug-induced liver injury (Hy’s law)” value [3, 7] was “No criteria for severe drug-induced liver injury (Hy’s law) were met”, the “patients reporting TEAEs” value [3, 7] was 100% and the “patients requiring dose interruption by AEs” value [3, 7] was 55.6%. The “patients requiring dose reduction due to AEs related to TAS-115” value [3, 7] was 5.6%, the “patients with SAEs” value [3, 7] was 27.8% and the “patients with TEAEs of ≥ Grade 3” value [3, 7] was 44.4%. The “patients with TRAEs of ≥ Grade 3 related to TAS-115” value [3, 7] was 33.3%, the “patients with TRAEs related to TAS-115” value [3, 7] was 94.4% and the deaths ([3]; continuous administration period or within 30 days following discontinuation) was “No deaths occurred”. For the same molecule, the CR (solid tumors; [8]) was 0 (0.0) N (%), the “Disease control rate (CR+PR+SD)” value (solid tumors; [8]) was 6 (37.5) N (%) and the PD (solid tumors; [8]) was 10 (62.5) N (%). The PR (solid tumors; [8]) was 1 (6.3) N (%), the “Progression-free survival, Censored” value (solid tumors; [8]) was 2 (12.5) N (%) and the “Progression-free survival, Event” value (solid tumors; [8]) was 14 (87.5) N (%). The “Progression-free survival, Median” value (solid tumors; [8]) was 2.1 month, the “Response rate (CR+PR)” value (solid tumors; [8]) was 1 (6.3) N (%) and the CR (solid tumors; Osteosarcoma (N=4)) was 0 (0.0) N (%). The “Disease control rate (CR+PR+SD)” value (solid tumors; Osteosarcoma (N=4)) was 2 (50.0) N (%), the “Overall survival, Censored” value (solid tumors; Osteosarcoma (N=4)) was 1 (25.0) N (%) and the “Overall survival, Event” value (solid tumors; Osteosarcoma (N=4)) was 3 (75.0) N (%). The “Overall survival, Median” value (solid tumors; Osteosarcoma (N=4)) was 13.8 month, the PD (solid tumors; Osteosarcoma (N=4)) was 2 (50.0) N (%) and the PR (solid tumors; Osteosarcoma (N=4)) was 1 (25.0) N (%). The “Progression-free survival, Censored” value (solid tumors; Osteosarcoma (N=4)) was 0 (0.0) N (%), the “Progression-free survival, Event” value (solid tumors; Osteosarcoma (N=4)) was 4 (100.0) N (%) and the “Progression-free survival, Median” value (solid tumors; Osteosarcoma (N=4)) was 7.0 month. The “Response rate (CR+PR)” value (solid tumors; Osteosarcoma (N=4)) was 1 (25.0) N (%), the DCR (solid tumors; patients with solid tumors, 16 evaluable) was 37.5% and the IC50 (CYP2B6) was 6.03 µM. The IC50 (CYP2C8) was 0.563 µM, the IC50 (CYP2C9) was 2.03 µM and the IC50 (CYP2C19) was 4.23 µM. The “concentration of the inhibitor required to achieve 50% of the maximum inactivation rate” value (CYP3A) was 28.5 µmol/L and the “maximum inactivation rate constant” value (CYP3A) was 0.0650 min⁻¹.
